Drawing on ChEMBL document CHEMBL1165965, “Synthesis and structure-activity relationships of 1,2,3,4-tetrahydropyrido[2,3-b]pyrazines as potent and selective inhibitors of the anaplastic lymphoma kinase” (Bioorg Med Chem, 2010), this text covers inhibition and IC50 for ten compounds.

For test [1], the target named is T1, Tyrosine-protein kinase ITK/TSK (Homo sapiens) (UniProt Q08881).
T1 sequence (whole entry): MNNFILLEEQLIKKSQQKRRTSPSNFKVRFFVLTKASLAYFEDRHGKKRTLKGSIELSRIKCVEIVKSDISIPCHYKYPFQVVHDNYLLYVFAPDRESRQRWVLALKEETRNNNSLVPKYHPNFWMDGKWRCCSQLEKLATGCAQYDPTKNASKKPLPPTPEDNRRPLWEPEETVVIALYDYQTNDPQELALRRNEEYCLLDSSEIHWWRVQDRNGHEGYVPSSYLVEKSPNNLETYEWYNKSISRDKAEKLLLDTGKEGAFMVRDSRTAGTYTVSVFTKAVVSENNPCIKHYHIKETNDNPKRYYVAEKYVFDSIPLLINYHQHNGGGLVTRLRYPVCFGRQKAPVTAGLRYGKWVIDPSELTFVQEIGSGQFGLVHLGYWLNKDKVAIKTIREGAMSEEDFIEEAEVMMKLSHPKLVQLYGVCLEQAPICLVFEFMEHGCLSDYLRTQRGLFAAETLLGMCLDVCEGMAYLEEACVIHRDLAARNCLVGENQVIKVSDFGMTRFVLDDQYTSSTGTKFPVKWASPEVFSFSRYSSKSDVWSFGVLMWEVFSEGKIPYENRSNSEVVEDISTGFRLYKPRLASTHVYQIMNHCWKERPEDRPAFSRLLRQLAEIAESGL
As to the kind of experiment: Inhibition of ITK at 1 uM. An outline of the steps: (§1)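 Single-concentration screen on the Ambit KINOMEscan platform, run against a panel of 250–400 kinases. Per-kinase inhibition was also summarized as S(90), the fraction of kinases inhibited by more than 90%.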

Test [2] addresses Mitogen-activated protein kinase kinase kinase kinase 4 (Homo sapiens) (UniProt O95819). As to the kind of experiment: Inhibition of MAP4K4 at 1 uM. Summed up: as §1
Test [3] addresses T2, Dual specificity mitogen-activated protein kinase kinase 6 (Homo sapiens) (UniProt P52564).
T2 sequence (whole entry): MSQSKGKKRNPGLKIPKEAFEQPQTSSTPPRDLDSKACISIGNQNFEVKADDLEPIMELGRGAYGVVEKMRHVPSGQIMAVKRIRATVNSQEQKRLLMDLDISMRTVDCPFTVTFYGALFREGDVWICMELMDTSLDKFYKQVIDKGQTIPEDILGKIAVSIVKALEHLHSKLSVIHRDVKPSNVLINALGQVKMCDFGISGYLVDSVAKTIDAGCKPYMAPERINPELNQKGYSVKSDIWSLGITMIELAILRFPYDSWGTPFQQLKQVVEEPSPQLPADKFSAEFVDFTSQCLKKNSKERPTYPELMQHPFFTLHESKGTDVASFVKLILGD
The test is described as follows: Inhibition of MEK6 at 1 uM. Summed up:
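Kinase-panel screen using KINOMEscan technology, with 250–400 kinases per panel. Each compound was tested at a single concentration, and inhibition of each kinase was recorded. Selectivity was summarised as S(90), the fraction of kinases inhibited by more than 90%.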

For test [4], the target named is Phosphorylase b kinase gamma catalytic chain, skeletal muscle/heart isoform (Homo sapiens) (UniProt Q16816). As to the kind of experiment: Inhibition of PHKG1 at 1 uM.
Test [5] addresses Calcium/calmodulin-dependent protein kinase kinase 2 (Homo sapiens) (UniProt Q96RR4). The test is described as follows: Inhibition of CAMKK2 at 1 uM. An outline of the steps:
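Ambit KINOMEscan screen at a single concentration across a 250–400 kinase panel, recorded as percent inhibition. Selectivity was expressed as S(90), the fraction of kinases inhibited >90%.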

Test [6] concerns the target Casein kinase II subunit alpha' (Homo sapiens) (UniProt P19784). The test is described as follows: Inhibition of CSNK2A2 at 1 uM. Summed up:
(§2)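 Single-concentration screen using Ambit Bioscience KINOMEscan technology across a panel of 250–400 kinases. Per-kinase inhibition from this screen was summarized as S(90), the fraction of kinases inhibited by more than 90%.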

The target in test [7] is Serine/threonine-protein kinase MRCK gamma (Homo sapiens) (UniProt Q6DT37). As to the kind of experiment: Inhibition of DMPK2 at 1 uM. An outline of the steps: as §2
Test [8] has as its target Glycogen synthase kinase-3 alpha (Homo sapiens) (UniProt P49840). As to the kind of experiment: Inhibition of GSK3A at 1 uM. Summed up:
as §1

Test [9] concerns Mast/stem cell growth factor receptor Kit (Homo sapiens), P10721 [L576P]. The test is described as follows: Inhibition of KIT L576P mutant at 1 uM.
For test [10], the target named is Dual specificity mitogen-activated protein kinase kinase 2 (Homo sapiens) (UniProt P36507). As to the kind of experiment: Inhibition of MEK2 at 1 uM.
Test [11] concerns the target Serine/threonine-protein kinase PLK2 (Homo sapiens) (UniProt Q9NYY3). As to the kind of experiment: Inhibition of PLK2 at 1 uM.
Test [12] addresses Ribosomal protein S6 kinase alpha-4 (Homo sapiens) (UniProt O75676). The test is described as follows: Inhibition of RPS6KA4 C-terminal domain2 at 1 uM.
Test [13] deals with ALK tyrosine kinase receptor (Homo sapiens, UniProt Q9UM73). As to the kind of experiment: Inhibition of ALK phosphorylation in human Karpas-299 cells by immunoblotting and ELISA. In kind it is cell-based. Summed up:
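Karpas-299 cells were treated with compound, then lysed in Tris pH 7.5 / 1% Triton X-100 buffer containing phosphatase and protease inhibitors, briefly sonicated and cleared. For immunoblots, SDS–PAGE was probed with phospho-NPM-ALK(Y664) or total ALK antibodies and bands were quantified by ECL. For ELISA, lysates were captured overnight at 4 °C on anti-ALK, detected with anti-phospho-ALK(Y664) plus AP secondary, and read by 4-MeUP fluorescence.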

Chain of Casein kinase II subunit alpha' (Homo sapiens) (P19784 whole entry, looked up): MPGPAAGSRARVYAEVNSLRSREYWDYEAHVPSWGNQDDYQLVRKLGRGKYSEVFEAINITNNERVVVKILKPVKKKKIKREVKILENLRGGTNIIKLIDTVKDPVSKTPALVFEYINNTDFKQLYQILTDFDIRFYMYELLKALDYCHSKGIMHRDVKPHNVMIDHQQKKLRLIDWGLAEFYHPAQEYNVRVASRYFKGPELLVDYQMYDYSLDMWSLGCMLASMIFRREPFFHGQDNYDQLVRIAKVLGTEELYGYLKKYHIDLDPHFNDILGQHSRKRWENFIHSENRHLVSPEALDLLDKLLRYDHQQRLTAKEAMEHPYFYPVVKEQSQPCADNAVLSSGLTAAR
Chain of Mitogen-activated protein kinase kinase kinase kinase 4 (Homo sapiens) (O95819 2-1239 limits assumed): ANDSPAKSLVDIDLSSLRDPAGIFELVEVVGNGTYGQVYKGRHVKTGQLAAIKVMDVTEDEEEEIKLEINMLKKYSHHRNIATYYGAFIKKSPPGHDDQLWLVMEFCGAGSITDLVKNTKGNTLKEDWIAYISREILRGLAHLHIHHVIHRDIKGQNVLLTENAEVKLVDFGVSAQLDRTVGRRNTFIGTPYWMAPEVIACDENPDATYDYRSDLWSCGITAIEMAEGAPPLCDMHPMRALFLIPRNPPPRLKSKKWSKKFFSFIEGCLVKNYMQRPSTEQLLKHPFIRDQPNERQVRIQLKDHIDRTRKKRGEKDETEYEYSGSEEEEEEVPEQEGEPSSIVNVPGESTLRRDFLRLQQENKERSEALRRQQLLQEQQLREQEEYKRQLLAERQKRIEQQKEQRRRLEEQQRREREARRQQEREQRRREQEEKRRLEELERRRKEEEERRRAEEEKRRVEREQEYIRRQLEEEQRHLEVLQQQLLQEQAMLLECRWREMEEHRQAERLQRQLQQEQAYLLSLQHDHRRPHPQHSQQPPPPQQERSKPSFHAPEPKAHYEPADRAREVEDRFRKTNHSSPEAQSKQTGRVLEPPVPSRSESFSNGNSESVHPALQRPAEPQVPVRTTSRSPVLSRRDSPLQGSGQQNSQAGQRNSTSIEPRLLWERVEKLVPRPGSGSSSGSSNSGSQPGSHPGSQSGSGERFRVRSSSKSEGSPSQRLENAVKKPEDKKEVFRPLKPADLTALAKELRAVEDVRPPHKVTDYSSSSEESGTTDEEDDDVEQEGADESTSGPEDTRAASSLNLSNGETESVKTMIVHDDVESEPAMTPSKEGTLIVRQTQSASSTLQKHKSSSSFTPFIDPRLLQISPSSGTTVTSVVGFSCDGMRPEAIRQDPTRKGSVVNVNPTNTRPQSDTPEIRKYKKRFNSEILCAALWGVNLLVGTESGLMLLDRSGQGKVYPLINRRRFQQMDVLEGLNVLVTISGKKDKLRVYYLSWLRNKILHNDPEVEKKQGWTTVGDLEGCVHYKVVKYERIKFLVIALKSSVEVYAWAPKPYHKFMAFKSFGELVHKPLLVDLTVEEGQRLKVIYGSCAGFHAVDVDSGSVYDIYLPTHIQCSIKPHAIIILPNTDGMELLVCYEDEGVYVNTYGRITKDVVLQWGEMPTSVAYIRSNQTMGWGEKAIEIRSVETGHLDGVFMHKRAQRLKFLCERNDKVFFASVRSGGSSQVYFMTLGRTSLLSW
Chain of Serine/threonine-protein kinase PLK2 (Homo sapiens) (Q9NYY3 whole entry, looked up, the tested form may be a part): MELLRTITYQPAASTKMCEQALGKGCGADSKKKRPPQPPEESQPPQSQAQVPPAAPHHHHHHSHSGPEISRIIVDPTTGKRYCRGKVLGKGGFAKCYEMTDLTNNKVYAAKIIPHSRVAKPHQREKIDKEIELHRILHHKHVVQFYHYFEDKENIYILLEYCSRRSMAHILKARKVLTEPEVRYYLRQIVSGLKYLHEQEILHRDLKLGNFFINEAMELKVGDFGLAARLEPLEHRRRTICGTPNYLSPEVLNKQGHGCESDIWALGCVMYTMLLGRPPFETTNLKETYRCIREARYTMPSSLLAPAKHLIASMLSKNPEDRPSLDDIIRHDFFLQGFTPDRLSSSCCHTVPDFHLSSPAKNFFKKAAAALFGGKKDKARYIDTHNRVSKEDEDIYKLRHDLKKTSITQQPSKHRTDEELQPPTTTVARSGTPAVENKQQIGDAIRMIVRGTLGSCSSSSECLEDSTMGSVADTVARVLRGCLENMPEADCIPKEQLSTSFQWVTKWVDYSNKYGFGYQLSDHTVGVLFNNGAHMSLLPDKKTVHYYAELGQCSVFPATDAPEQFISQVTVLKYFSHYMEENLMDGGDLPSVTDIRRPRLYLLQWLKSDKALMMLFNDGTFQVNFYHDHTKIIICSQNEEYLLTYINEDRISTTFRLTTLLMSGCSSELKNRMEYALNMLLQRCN
Chain of Serine/threonine-protein kinase MRCK gamma (Homo sapiens) (Q6DT37 whole entry): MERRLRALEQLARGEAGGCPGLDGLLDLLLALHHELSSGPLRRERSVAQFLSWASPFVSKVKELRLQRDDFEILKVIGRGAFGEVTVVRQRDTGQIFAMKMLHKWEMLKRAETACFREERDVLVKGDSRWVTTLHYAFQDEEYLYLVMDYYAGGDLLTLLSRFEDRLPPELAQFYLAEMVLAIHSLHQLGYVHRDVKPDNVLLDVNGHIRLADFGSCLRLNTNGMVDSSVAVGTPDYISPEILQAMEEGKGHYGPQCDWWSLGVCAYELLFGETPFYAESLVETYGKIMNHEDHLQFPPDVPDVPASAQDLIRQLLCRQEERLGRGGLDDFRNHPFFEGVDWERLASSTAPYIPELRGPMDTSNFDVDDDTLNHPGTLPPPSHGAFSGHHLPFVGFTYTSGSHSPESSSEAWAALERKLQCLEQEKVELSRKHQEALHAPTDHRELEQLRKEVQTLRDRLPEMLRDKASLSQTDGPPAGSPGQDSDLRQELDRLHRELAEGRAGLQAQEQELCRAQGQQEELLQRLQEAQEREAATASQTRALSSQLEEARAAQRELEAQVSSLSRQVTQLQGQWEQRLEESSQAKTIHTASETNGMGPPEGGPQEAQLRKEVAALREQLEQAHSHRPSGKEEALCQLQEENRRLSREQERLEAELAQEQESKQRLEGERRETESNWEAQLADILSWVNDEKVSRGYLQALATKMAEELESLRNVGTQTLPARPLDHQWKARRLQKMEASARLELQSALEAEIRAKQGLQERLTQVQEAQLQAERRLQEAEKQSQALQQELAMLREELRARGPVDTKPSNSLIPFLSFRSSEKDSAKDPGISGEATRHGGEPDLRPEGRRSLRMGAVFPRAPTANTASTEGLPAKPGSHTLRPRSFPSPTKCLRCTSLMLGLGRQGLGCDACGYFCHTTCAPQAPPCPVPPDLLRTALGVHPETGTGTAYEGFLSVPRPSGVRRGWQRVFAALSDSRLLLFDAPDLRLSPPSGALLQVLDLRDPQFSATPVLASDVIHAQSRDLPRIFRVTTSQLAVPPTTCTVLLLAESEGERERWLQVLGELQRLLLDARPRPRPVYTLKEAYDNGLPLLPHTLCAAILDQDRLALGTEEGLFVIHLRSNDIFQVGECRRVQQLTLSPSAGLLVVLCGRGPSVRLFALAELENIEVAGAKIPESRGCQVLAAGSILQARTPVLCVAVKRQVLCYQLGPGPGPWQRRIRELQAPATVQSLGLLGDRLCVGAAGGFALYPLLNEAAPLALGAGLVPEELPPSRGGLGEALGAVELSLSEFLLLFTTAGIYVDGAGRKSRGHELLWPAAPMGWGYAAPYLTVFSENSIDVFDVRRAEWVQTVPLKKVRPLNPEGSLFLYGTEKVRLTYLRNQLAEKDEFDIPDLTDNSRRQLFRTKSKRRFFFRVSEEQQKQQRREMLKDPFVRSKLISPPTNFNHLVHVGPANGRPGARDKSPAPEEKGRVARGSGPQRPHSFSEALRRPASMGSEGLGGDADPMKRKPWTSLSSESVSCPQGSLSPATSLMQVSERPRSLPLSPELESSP
Chain of Dual specificity mitogen-activated protein kinase kinase 2 (Homo sapiens) (P36507 whole entry): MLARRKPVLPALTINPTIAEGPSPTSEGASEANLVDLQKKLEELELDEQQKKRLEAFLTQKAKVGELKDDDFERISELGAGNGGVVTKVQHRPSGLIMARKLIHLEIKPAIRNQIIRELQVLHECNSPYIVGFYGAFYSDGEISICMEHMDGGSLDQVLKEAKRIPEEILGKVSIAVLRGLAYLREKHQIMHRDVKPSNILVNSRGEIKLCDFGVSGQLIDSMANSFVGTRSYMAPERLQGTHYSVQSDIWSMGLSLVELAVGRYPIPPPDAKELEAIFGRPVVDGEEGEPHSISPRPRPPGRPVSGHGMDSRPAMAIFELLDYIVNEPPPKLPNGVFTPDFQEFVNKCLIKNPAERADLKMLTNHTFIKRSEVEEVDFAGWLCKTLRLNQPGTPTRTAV
Chain of Phosphorylase b kinase gamma catalytic chain, skeletal muscle/heart isoform (Homo sapiens) (Q16816 whole entry, looked up, canonical isoform): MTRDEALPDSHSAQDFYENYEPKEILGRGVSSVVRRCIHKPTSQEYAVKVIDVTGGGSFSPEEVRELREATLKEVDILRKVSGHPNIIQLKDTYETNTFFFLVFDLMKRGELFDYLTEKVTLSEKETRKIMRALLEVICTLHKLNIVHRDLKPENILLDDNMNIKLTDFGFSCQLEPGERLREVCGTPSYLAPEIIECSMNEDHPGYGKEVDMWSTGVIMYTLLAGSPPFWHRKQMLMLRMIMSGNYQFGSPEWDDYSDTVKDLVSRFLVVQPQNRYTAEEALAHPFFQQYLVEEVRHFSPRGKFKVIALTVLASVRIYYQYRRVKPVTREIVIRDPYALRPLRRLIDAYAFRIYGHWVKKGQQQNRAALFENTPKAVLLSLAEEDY

Turning to `O=C(c1ccc(-c2cnc3c(c2)N(Cc2cc(Cl)ccc2C(F)(F)F)CCN3)cc1)N1CCCCC1`, the inhibition in [1], in [2], in [3], in [4], in test [5] and in test [6] was less than 50% each time. In addition, the inhibition in [7] and in test [8] was less than 50% in each case.

For the compound `CN1CCN(c2ccc(-c3cnc4c(c3)N(Cc3c(F)ccc(F)c3Cl)CCN4)cn2)CC1`, the inhibition in test [1] was less than 50%; in test [9], 73%; in test [2], 76%; in test [10], less than 50%; in test [3] it was less than 50%; in test [4], less than 50%. Moreover, the inhibition in test [11], in [12], in test [5], in test [6], in [7] and in [8] was less than 50% each time.

As for `COC1CCN(C(=O)c2ccc(-c3cnc4c(c3)N(Cc3cc(Cl)ccc3C(F)(F)F)CCN4)cc2)CC1`, the inhibition in test [1], in test [2], in [3], in test [4], in test [5] and in [6] was less than 50% throughout. In addition, the inhibition in test [7] and in [8] was less than 50% throughout. The compound further showed a half-maximal inhibitory concentration (IC50) in test [13] of 450 nM.

As for `O=C(O)c1ccc(-c2cnc3c(c2)N(Cc2cc(Cl)ccc2C(F)(F)F)CCN3)cc1`, the inhibition was less than 50% in test [1]; less than 50% in test [2]; 93% in [3]; less than 50% in [4]; less than 50% in test [5]; less than 50% in test [6]. Moreover, the inhibition in test [7] and in test [8] was less than 50% throughout.

As to `FC(F)(F)c1ccc(Cl)cc1CN1CCNc2ncc(-c3ccnc(N4CCNCC4)c3)cc21`, the inhibition is less than 50% in [1]; 99% in [9]; less than 50% in [2]; less than 50% in test [10]; less than 50% in [3]; less than 50% in test [4]. Moreover, the inhibition in test [11], in test [12], in test [5], in [6], in test [7] and in test [8] was less than 50% throughout. For the same compound, 150 nM corresponded to half-maximal inhibition in test [13] (IC50).

Take `CN1CCN(c2ccc(-c3cnc4c(c3)N(Cc3cc(Cl)ccc3Cl)CCN4)cn2)CC1`: the inhibition in test [1] was less than 50%; in test [9] it was 98%; in test [2], less than 50%; in test [10], less than 50%; in [3] it was less than 50%; in test [4], less than 50%. Further, the inhibition in [11], in test [12], in [5], in test [6], in [7] and in test [8] was less than 50% throughout.

With `O=C(c1ccc(-c2cnc3c(c2)N(Cc2cc(Cl)ccc2C(F)(F)F)CCN3)cc1)N1CCC(N2CCCC2)CC1`, the inhibition in [1], in [2], in test [3], in test [4], in [5] and in test [6] was less than 50% each time. In addition, the inhibition in [7] and in test [8] was less than 50% in each case. The compound also had a concentration for half-maximal inhibition (IC50) in test [13] of 250 nM.

For the compound `CN1CCN(c2ccc(-c3cnc4c(c3)N(Cc3cc(Cl)ccc3C(F)(F)F)CCN4)cn2)CC1`, the inhibition in test [1] was less than 50%; in test [9] it was 80%; in test [2] it was less than 50%; in test [10], less than 50%; in test [3], less than 50%; in test [4] it was less than 50%. The inhibition in [11], in test [12], in test [5], in test [6], in test [7] and in test [8] was less than 50% throughout.

Take `CC(=O)N1CCN(c2cc(-c3cnc4c(c3)N(Cc3cc(Cl)ccc3C(F)(F)F)CCN4)ccn2)CC1`: the inhibition in test [1] is less than 50%; in [9], 90%; in test [2] it was less than 50%; in test [10], less than 50%; in [3], less than 50%; in test [4], less than 50%. Also, the inhibition is 82% in [11]; less than 50% in test [12]; less than 50% in test [5]; less than 50% in test [6]; less than 50% in test [7]; less than 50% in [8]. Further, half-maximal inhibition in [13] (IC50) was put at 250 nM.

`CN1CCN(c2ccc(-c3cnc4c(c3)N(Cc3cc(F)ccc3F)CCN4)cn2)CC1`: the inhibition in test [1] is less than 50%; in test [9] it was 75%; in [2] it was less than 50%; in test [10] it was less than 50%; in test [3], less than 50%; in test [4], less than 50%. Moreover, the inhibition in test [11], in [12], in [5], in test [6], in test [7] and in test [8] was less than 50% in each case. This compound also gave an IC50 in test [13] of 200 nM.
